Measurements gathered from unrelated publications.
Target: Mu-type opioid receptor (OPRM1, Homo sapiens, UniProt P35372)

SMILES	test	test system	setting	quantity	value
CC[C@@H]1CN2CC[C@@]3(O)C(=Nc4cccc(OC)c43)[C@@H]2C[C@@H]1/C(=C\OC)C(=O)OC	β-arrestin recruitment, agonist	–	–	Emax	< 50%
CCCCC/C=C\C/C=C\C/C=C\C/C=C\CCCC(=O)O	ligand displacement, radioligand	–	10 µM, cell membranes	inhibition	80%
CN(C)C(=O)Cn1cc(-c2nc(C3(c4ccc(-c5cnc(N)nc5)cc4)CC3)no2)cn1	cell-free assay	–	10 µM	inhibition	12.6%
CCN(CC)CCCC[C@H](NC(=O)[C@H](CC(C)C)NC(=O)[C@H](C)NC(=O)[C@H](Cc1ccccc1)NC(=O)c1ccc(C(C)(C)C)cc1)C(=O)N[C@@H](CO)C(=O)OC	ligand displacement, radioligand	–	10 µM	remaining binding	48.6%
COCc1c(-c2cc3cc(C)cc(OC)c3s2)c2c(N)ncnn2c1CN1CCNC(=O)C1	ligand displacement, radioligand	–	10 µM	inhibition	31%
C[C@H](C(=O)N[C@H]1COc2ccccc2[C@@H]1S(C)(=O)=O)c1ccc(F)cc1	ligand displacement	–	10 µM	inhibition	-8%
Clc1ccc2c(C3CCN(CCc4c[nH]c5ccccc45)CC3)c[nH]c2c1	ligand displacement, radioligand	–	10 µM	inhibition	93%
Nc1ncc(-c2nc(N3CCOCC3)nc(N3CCOCC3)n2)c(C(F)F)n1	cell-free assay, radioligand	–	10 µM	remaining signal	104%
COc1ccsc1CNCC[C@@]1(c2ccccn2)CCOC2(CCCC2)C1	β-arrestin recruitment, agonist	–	–	Emax	< 50%
CC1=C(C#N)C(c2ccc3[nH]nc(C)c3c2)C(C#N)=C(C)N1	ligand displacement	–	10 µM	inhibition	2.64%
CC(C)N1CCC[C@H]1CNC(=O)c1cn(C2CCCC2)c(=O)c2c1c1ccccc1n2C	ligand displacement, radioligand	–	10 µM	inhibition	5%
COc1ccsc1CNCC[C@@]1(c2ccccn2)CCOC2(CCCC2)C1	β-arrestin recruitment, agonist	HEK-293T	–	Emax	< 5%
CC1(C)SSC(C)(C)[C@@H](NC(=O)[C@@H](N)Cc2ccc(O)cc2)C(=O)NCC(=O)N[C@@H](Cc2ccccc2)C(=O)N2CCN(CC2)C(=O)[C@H](Cc2ccccc2)NC(=O)CNC(=O)[C@@H]1NC(=O)[C@@H](N)Cc1ccc(O)cc1	cAMP, agonist, luciferase	HEK293	–	Emax	86%
c1ccc(C(NCCNC(c2ccccc2)c2ccccc2)c2ccccc2)cc1	ligand displacement	–	10 µM	inhibition	21%
COc1ccc2c(c1)O[C@H](c1ccc(OC)c(OC)c1)C[C@@H]2NC(=O)C1(c2ccc3c(c2)OC(F)(F)O3)CC1	cell-free assay	–	10 µM	inhibition	6.01%
CN1CCN(c2cc(-c3ccncc3)c(-c3ccc4ccccc4c3)nn2)CC1	calcium signal, agonist	OPRM1	12.5 µM	activation	0.3%
